Where a SMILES comes first, the peptide text is derived from it.
Legend:
[1] = target: Kappa-type opioid receptor (Homo sapiens, UniProt P41145); assay: Displacement of [3H]U69593 from human kappa opioid receptor expressed in CHO-K1 cells incubated for 1 hr by 1450 microbeta scintillation counter analysis; format: cell-based
Procedure, shortened: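 Membranes from transiently KOR-transfected CHO-K1 cells (~2 µg/well) used in SPA with 3H-U69,593 (1 nM). Competitor ranged 1 pM–10 µM in 50 mM Tris-HCl pH 7.4, 5 mM MgCl2, 0.1% BSA. Incubated 1 h at room temperature with shaking. Nonspecific binding defined with 10 µM dynorphin A. Sigmoidal dose-response fit; at least three independent experiments in triplicate.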

[2] = Metabolic stability in Wistar rat plasma assessed as half life by HPLC analysis; format: ADME, cell-free
Procedure, shortened: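 Peptide at 1 mg/mL in sterile PBS pH 7.4 was mixed 1:1 with thawed, centrifuged Wistar rat plasma supernatant and incubated at 37°C in triplicate. Samples at 0, 1, 2, 3, 4, 6 and 24 h were quenched with acetonitrile and then 2% TFA/water, and analysed by HPLC with inline electrospray MS.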

Chain of Kappa-type opioid receptor (P41145 whole entry): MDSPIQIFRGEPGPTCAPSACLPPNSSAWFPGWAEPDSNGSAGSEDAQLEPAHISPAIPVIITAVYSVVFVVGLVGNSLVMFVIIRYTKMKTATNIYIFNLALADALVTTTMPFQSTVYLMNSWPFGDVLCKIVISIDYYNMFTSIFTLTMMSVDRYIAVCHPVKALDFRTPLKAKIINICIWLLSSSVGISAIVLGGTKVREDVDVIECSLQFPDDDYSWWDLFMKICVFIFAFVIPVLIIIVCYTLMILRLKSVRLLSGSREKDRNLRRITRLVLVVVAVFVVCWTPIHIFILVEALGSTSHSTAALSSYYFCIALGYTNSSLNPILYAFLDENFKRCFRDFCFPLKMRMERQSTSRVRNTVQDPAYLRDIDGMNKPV

SMILES	Ki [1] [nM]	half-life [2] [h]
N=C(N)NCCC[C@H](NC(=O)[C@H](CCCNC(=N)N)NC(=O)[C@@H]1CSSC[C@H](NC(=O)[C@@H](N)CC(N)=O)C(=O)N1)C(=O)N[C@@H](CCC(N)=O)C(=O)N[C@@H](Cc1cccc2ccccc12)C(=O)N[C@H]1CSSC[C@@H](C(N)=O)NC1=O (HELM PEPTIDE1{N.C.C.R.R.Q.[O=C([C@H](Cc1cccc2ccccc12)N[*:1])[*:2]].C.C.[am]}$PEPTIDE1,PEPTIDE1,2:R3-3:R3|PEPTIDE1,PEPTIDE1,8:R3-9:R3$$$V2.0)	2.9	< 0.25
N=C(N)NCCC[C@@H](NC(=O)c1cnc2ccccc2c1)C(=O)N[C@H](CCCNC(=N)N)C(=O)N[C@@H](CCC(N)=O)C(=O)N[C@@H](CC1CCCCC1)C(=O)N[C@H]1CSSC[C@@H](C(N)=O)NC1=O	0.71	0.75
N=C(N)NCCC[C@@H](NC(=O)[C@@H](CCCNC(=N)N)NC(=O)[C@@H]1CCCN1C(=O)c1ccc2ccccc2c1)C(=O)N[C@@H](CCC(N)=O)C(=O)N[C@@H](CC1CCCCC1)C(=O)N[C@H]1CSSC[C@@H](C(=O)O)NC1=O	229	0.5
N=C(N)NCCC[C@@H](NC(=O)[C@@H]1Cc2ccccc2CN1)C(=O)N[C@H](CCCNC(=N)N)C(=O)N[C@@H](CCC(N)=O)C(=O)N[C@@H](CC1CCCCC1)C(=O)N[C@H]1C[Se][Se]C[C@@H](C(N)=O)NC1=O	2.4	6
N=C(N)NCCC[C@@H](NC(=O)c1cc2ccccc2cc1N)C(=O)N[C@H](CCCNC(=N)N)C(=O)N[C@@H](CCC(N)=O)C(=O)N[C@@H](CC1CCCCC1)C(=O)N[C@H]1CSSC[C@@H](C(N)=O)NC1=O	0.64	1
N=C(N)NCCC[C@H](NC(=O)[C@@H]1CCC(=O)N1)C(=O)N[C@H](CCCNC(=N)N)C(=O)N[C@@H](CCC(N)=O)C(=O)N[C@@H](CC1CCCCC1)C(=O)N[C@H]1CSSC[C@@H](C(N)=O)NC1=O	16.1	20
N=C(N)NCCC[C@@H](NC(=O)[C@H]1NCCc2ccccc21)C(=O)N[C@H](CCCNC(=N)N)C(=O)N[C@@H](CCC(N)=O)C(=O)N[C@@H](CC1CCCCC1)C(=O)N[C@H]1CSSC[C@@H](C(N)=O)NC1=O	1.18	0.75
N=C(N)NCCC[C@@H](NC(=O)[C@@H](CCCNC(=N)N)NC(=O)[C@@H]1CCCN1C(=O)c1ccc(Cl)c(Cl)c1)C(=O)N[C@@H](CCC(N)=O)C(=O)N[C@@H](CS)C(=O)N[C@@H](CC1CCCCC1)C(=O)N[C@H]1CSSC[C@@H](C(N)=O)NC1=O	0.98	1
N=C(N)NCCC[C@@H](NC(=O)[C@@H](CCCNC(=N)N)NC(=O)[C@@H]1CCCN1C(=O)c1ccccc1)C(=O)NCC(=O)N[C@@H](CC1CCCCC1)C(=O)N[C@H]1CSSC[C@@H](C(N)=O)NC1=O	0.16	1
N=C(N)NCCC[C@@H](NC(=O)[C@@H](CCCNC(=N)N)NC(=O)[C@@H]1CCCN1C(=O)c1ccc(O)cc1)C(=O)N[C@@H](CCC(N)=O)C(=O)N[C@@H](CS)C(=O)N[C@@H](CC1CCCCC1)C(=O)N[C@H]1CSSC[C@@H](C(N)=O)NC1=O	1.2	2
N=C(N)NCCC[C@H](NC(=O)[C@@H](CCCNC(=N)N)NC(=O)[C@@H](CCCNC(=N)N)NC(=O)[C@@H]1CCCN1C(=O)c1ccccc1)C(=O)N[C@@H](CC1CCCCC1)C(=O)N[C@H]1CSSC[C@@H](C(N)=O)NC1=O	0.23	12
N=C(N)NCCC[C@@H](NC(=O)[C@@H](CCCNC(=N)N)NC(=O)[C@@H]1CCCN1C(=O)c1ccc2ccccc2c1)C(=O)N[C@@H](CCC(N)=O)C(=O)N[C@@H](CC1CCCCC1)C(=O)N[C@H]1CSSC[C@@H](C(N)=O)NC1=O	0.07	0.5
CC[C@H](C)[C@H](NC(=O)[C@H](CCC(N)=O)NC(=O)[C@H](CCCNC(=N)N)NC(=O)[C@@H](N)CCCNC(=N)N)C(=O)N[C@H]1CSSC[C@@H](C(N)=O)NC1=O (HELM PEPTIDE1{R.R.Q.I.C.C.[am]}$PEPTIDE1,PEPTIDE1,5:R3-6:R3$$$V2.0)	270	0.75
N=C(N)NCCC[C@@H](NC(=O)[C@@H]1Cc2ccccc2CN1)C(=O)N[C@H](CCCNC(=N)N)C(=O)N[C@@H](CCC(N)=O)C(=O)N[C@@H](CC1CCCCC1)C(=O)N[C@H]1CSSC[C@@H](C(N)=O)NC1=O	0.91	0.75
COc1ccc(C(=O)N2CCC[C@H]2C(=O)N[C@H](CCCNC(=N)N)C(=O)N[C@H](CCCNC(=N)N)C(=O)N[C@@H](CCC(N)=O)C(=O)N[C@@H](CS)C(=O)N[C@@H](CC2CCCCC2)C(=O)N[C@H]2CSSC[C@@H](C(N)=O)NC2=O)cc1	0.59	2
N=C(N)NCCC[C@H](NC(=O)[C@H](CCCNC(=N)N)NC(=O)[C@@H]1CSSC[C@H](NC(=O)[C@@H](N)CC(N)=O)C(=O)N1)C(=O)N[C@@H](CCC(N)=O)C(=O)N[C@@H](CC1CCCCC1)C(=O)N[C@H]1CSSC[C@@H](C(N)=O)NC1=O (HELM PEPTIDE1{N.C.C.R.R.Q.[Cha].C.C.[am]}$PEPTIDE1,PEPTIDE1,2:R3-3:R3|PEPTIDE1,PEPTIDE1,8:R3-9:R3$$$V2.0)	1.3	< 0.25

SMILES	Ki [1] [nM]	half-life [2] [h]
N=C(N)NCCC[C@@H](NC(=O)[C@@H](CCCNC(=N)N)NC(=O)[C@@H]1CCCN1C(=O)c1ccc(Cl)cc1)C(=O)N[C@@H](CCC(N)=O)C(=O)N[C@@H](CC1CCCCC1)C(=O)N[C@H]1CSSC[C@@H](C(N)=O)NC1=O	0.13	1
N=C(N)NCCC[C@@H](NC(=O)[C@@H](CCCNC(=N)N)NC(=O)[C@@H]1CCCN1C(=O)c1ccccc1)C(=O)N[C@@H](CCC(N)=O)C(=O)N[C@@H](CC1CCCCC1)C(=O)N[C@H]1CSSC[C@@H](C(=O)O)NC1=O	2140	–
N=C(N)NCCC[C@@H](NC(=O)[C@@H]1CCC(=O)N1)C(=O)N[C@H](CCCNC(=N)N)C(=O)N[C@@H](CCC(N)=O)C(=O)N[C@@H](CC1CCCCC1)C(=O)N[C@H]1CSSCC[C@@H](C(N)=O)NC1=O	1570	–
N=C(N)NCCC[C@@H](NC(=O)[C@@H](CCCNC(=N)N)NC(=O)[C@@H]1CCCN1C(=O)c1ccccc1)C(=O)N[C@@H](CCC(N)=O)C(=O)N[C@@H](CC1CCCCC1)C(=O)N1C[C@@H]2C[C@H]1C(=O)N[C@H](C(N)=O)CSS2	786	–
CC[C@H](C)[C@H](NC(=O)[C@H](CCC(N)=O)NC(=O)[C@H](CCCNC(N)=O)NC(=O)[C@H](CCCNC(=N)N)NC(=O)[C@@H]1CSSC[C@H](NC(=O)[C@@H](N)CC(N)=O)C(=O)N1)C(=O)NC1CSSC[C@@H](C(N)=O)NC1=O (single isomer, unassigned)	387	–
N=C(N)NCCC[C@@H](NC(=O)[C@@H](CCCNC(=N)N)NC(=O)[C@@H]1CCCN1C(=O)c1ccccc1)C(=O)N[C@@H](CC(=O)O)C(=O)N[C@@H](CC1CCCCC1)C(=O)N[C@H]1CSSC[C@@H](C(N)=O)NC1=O	10.2	–
CC[C@H](C)[C@H](NC(=O)[C@H](CCC(N)=O)NC(=O)[C@H](CCCNC(=N)N)NC(=O)[C@H](CCCNC(N)=O)NC(=O)[C@@H]1CSSC[C@H](NC(=O)[C@@H](N)CC(N)=O)C(=O)N1)C(=O)N[C@H]1CSSC[C@@H](C(N)=O)NC1=O (HELM PEPTIDE1{N.C.C.[Cit].R.Q.I.C.C.[am]}$PEPTIDE1,PEPTIDE1,2:R3-3:R3|PEPTIDE1,PEPTIDE1,8:R3-9:R3$$$V2.0)	218	–
CC[C@H](C)[C@H](NC(=O)[C@H](CCCN=C(N)N)NC(=O)[C@H](CCCN=C(N)N)NC(=O)[C@H](CC(C)C)NC(=O)[C@H](Cc1ccccc1)NC(=O)CNC(=O)CNC(=O)[C@@H](N)Cc1ccc(O)cc1)C(=O)N[C@@H](CCCN=C(N)N)C(=O)N1CCC[C@H]1C(=O)N[C@@H](CCCCN)C(=O)N[C@@H](CC(C)C)C(=O)N[C@@H](CCCCN)C(N)=O	0.4	–
C[C@H](NC(=O)[C@@H](CCCNC(=N)N)NC(=O)[C@@H](CCCNC(=N)N)NC(=O)[C@@H]1CCCN1C(=O)c1ccccc1)C(=O)N[C@@H](CC1CCCCC1)C(=O)N[C@H]1CSSC[C@@H](C(N)=O)NC1=O	0.29	–
N=C(N)NCCC[C@@H](NC(=O)[C@@H](CCCNC(=N)N)NC(=O)[C@@H]1CCCN1C(=O)c1ccccc1)C(=O)N[C@@H](CO)C(=O)N[C@@H](CC1CCCCC1)C(=O)N[C@H]1CSSC[C@@H](C(N)=O)NC1=O	0.42	–
N=C(N)NCCC[C@@H](NC(=O)[C@@H](CCCNC(=N)N)NC(=O)[C@@H]1CCCN1C(=O)c1ccccc1)C(=O)N[C@@H](CCC(N)=O)C(=O)N[C@@H](CC1CCCCC1)C(=O)N[C@H]1CSS[C@H]2C[C@@H](C(N)=O)N(C2)C1=O	208	–
CN(C(=O)[C@H](CC1CCCCC1)NC(=O)[C@H](CCC(N)=O)NC(=O)[C@@H](CCCNC(=N)N)NC(=O)[C@@H](CCCNC(=N)N)NC(=O)[C@@H]1CCCN1C(=O)c1ccccc1)[C@H]1CSSC[C@@H](C(N)=O)NC1=O	15	–
N=C(N)NCCC[C@@H](NC(=O)[C@@H](CCCNC(=N)N)NC(=O)[C@@H]1CCCN1C(=O)c1ccccc1)C(=O)N[C@@H](CCC(=O)O)C(=O)N[C@@H](CC1CCCCC1)C(=O)N[C@H]1CSSC[C@@H](C(N)=O)NC1=O	19.4	–
CC[C@H](C)[C@H](NC(=O)[C@H](CCC(N)=O)NC(=O)[C@H](CCCNC(=N)N)NC(=O)[C@H](CCCNC(=N)N)NC(=O)[C@@H]1CSSC[C@H](NC(=O)[C@@H](N)CC(N)=O)C(=O)N1)C(N)=O (HELM PEPTIDE1{N.C.C.R.R.Q.I.[am]}$PEPTIDE1,PEPTIDE1,2:R3-3:R3$$$V2.0)	14700	–
CC[C@H](C)[C@H](NC(=O)[C@H](CCCNC(=N)N)NC(=O)[C@H](CCCNC(=N)N)NC(=O)[C@H](CC(C)C)NC(=O)[C@H](Cc1ccccc1)NC(=O)CNC(=O)CNC(=O)[C@@H](N)Cc1ccc(O)cc1)C(=O)N[C@@H](CCCNC(=N)N)C(=O)N1CCC[C@H]1C(=O)N[C@@H](CCCCN)C(=O)N[C@@H](CC(C)C)C(=O)N[C@@H](CCCCN)C(=O)N[C@@H](Cc1c[nH]c2ccccc12)C(=O)N[C@@H](CC(=O)O)C(=O)N[C@@H](CC(N)=O)C(=O)N[C@@H](CCC(N)=O)C(N)=O	–	2
